Bioassay records as filed in PubChem.
CSN inh = inhibitors of human CSN-mediated cullin deneddylation; inhibition, % at 12.5 µM; 0.38% of 360,000 active; Purified CSN, SCF-Nedd8-OG deneddylation, fluorescence polarization;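 active = pattern-corrected inhibition above about 35%, with an unprinted fluorescence ratio check between 0.5 and 1.5, limit read from the data, passing the limit was not always enough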;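 note: 0% = enzyme with substrate and 100% = substrate without enzyme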
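Material: purified human Csn5 enzyme expressed in HEK293T cells / Medium: Tris buffer pH 7.5, NaCl, DTT, Tween-20, trehalose, ovalbumin / Compound dosing: 12.5 µM single point / Schedule: 90 min incubation of compound, enzyme and substrate at room temperature / Signal: fluorescence polarization of the substrate / Control set: no-enzyme wells high, enzyme-with-substrate wells low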
rCAG binder = molecules binding r(CAG) RNA repeats | r(CAG) RNA repeat, TO-PRO-1 dye displacement fluorescence | inhibition, % at 3 µM | 1.3% of 370,000 active | AID 651821;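 active = inhibition above the plate cutoff, the mean of all test compounds on that plate plus 3 SD, cut at about 35% in these data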;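 note: 0% = DMSO alone and 100% = 100 µM mitoxantrone as full dye displacement; higher means more dye released from RNA so lower well fluorescence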
ATG4B inh = ATG4B (human) cysteine protease inhibition | Q9Y4P1 | ATG4B cleavage of LC3-PLA2, NBD-HPC fluorescence, 1 h | inhibition, % at 8.33 µM | 0.51% of 340,000 active | AID 504462; in the data active = inhibition above about 40%
Target sequence (Q9Y4P1 whole entry, looked up): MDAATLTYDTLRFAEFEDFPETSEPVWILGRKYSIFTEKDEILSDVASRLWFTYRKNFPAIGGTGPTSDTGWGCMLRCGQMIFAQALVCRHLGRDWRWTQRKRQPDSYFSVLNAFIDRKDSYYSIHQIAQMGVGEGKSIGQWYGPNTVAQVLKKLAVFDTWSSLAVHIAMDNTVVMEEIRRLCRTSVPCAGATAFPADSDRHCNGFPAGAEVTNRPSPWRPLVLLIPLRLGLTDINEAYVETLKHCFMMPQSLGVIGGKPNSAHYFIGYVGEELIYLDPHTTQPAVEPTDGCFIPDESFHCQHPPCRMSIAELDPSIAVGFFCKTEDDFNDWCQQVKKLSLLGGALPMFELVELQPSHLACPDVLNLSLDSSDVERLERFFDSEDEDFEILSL
UHRF1 binding = human UHRF1 methylated DNA binding inhibitors. UHRF1 binding to methylated oligo, TR-FRET. inhibition, % at 4.4 µM. 0.75% of 370,000 active; in the data active = inhibition above about 21%;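 note: UHRF1 SRA domain binding a hemimethylated CpG hairpin DNA probe; 0% = median of test compound wells and 100% = reference inhibitor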
LEDGF integ inh = blocks HIV-1 LEDGF/p75-dependent DNA integration; 0.64% of 370,000 active; TR-FRET IN-LEDGF/p75 DNA integration, Eu/Cy5; inhibition, % at 3.7 µM;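 active = inhibition above the screen-wide mean plus 3 SD, cut at about 13% in these data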;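 note: signal is the Cy5 over europium emission ratio at 671 and 618 nm; 0% = plate median of compound wells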
MBD2 DNA inh = MBD2-methylated oligo binding inhibition. TR-FRET, MBD2 binding to methylated oligonucleotide. inhibition, % at 4.4 µM. 0.31% of 370,000 active. AID 686964; in the data active = inhibition above about 13%
An asterisk follows results filed as active; x = no result shown. Rows were chosen to be rich in hits. Some 3.1% of all compounds tested hit in one or more screens of this group.

SMILES	CSN inh	rCAG binder	ATG4B inh	UHRF1 binding	LEDGF integ inh	MBD2 DNA inh
CCCCOCCCNC(=O)C[C@H]1C(=O)N(CCCOC)C2=CCCCC[C@]21C(=O)OC	x	-2.8	x	0.4	-2.4	2.4
Cc1ccc(N2C(=O)CC(Sc3ncn[nH]3)C2=O)cc1C (stereo unspecified)	-2.8	-1.8	-10.4	22.3*	3.0	1.4
Cc1ccc2nc(-c3ccc(NC(=O)c4ccco4)cc3)[nH]c2c1	43.5*	x	-9.7	x	x	x
Cc1ccc(-n2c(C)cc(/C=C3/C(=N)N4C(c5ccccc5)=CSC4=NC3=O)c2C)cc1	6.8	3.4	4.3	-3.2	-0.4	-7.1
O=C(C1=C(O)C(=O)N(c2ncccn2)C1c1ccc(Cl)c(Cl)c1)c1ccco1 (stereo unspecified)	48.3*	22.6	11.8	4.0	0.5	4.5
C=CCN1C(=O)[C@@H](CC(=O)NCc2ccccc2)[C@]2(C(=O)OCC)CCCCC/C=C/12	x	4.5	x	1.3	-3.5	2.4
Cc1cc(NC(=O)C2CC2)ncc1NC(=O)c1ccccn1	1.1	1.4	-8.2	21.8*	-2.1	2.4
CC1=Nc2ccc3ccccc3c2C1(C)C	35.5*	-2.8	-7.8	-0.1	3.4	-1.3
CCCc1nc2c(Cl)cc(C(F)(F)F)cn2c1Cc1ccc(OC)cc1C	0.4	9.9	x	22.3*	-1.2	5.8
COc1ccc(N2C(=O)c3ccccc3NC23CCCCC3)cc1	3.4	-2.4	11.9	-2.3	1.5	-2.3
O=C(Nc1ccc(OCc2ccccc2)cc1)c1ccccc1	-1.9	-0.3	-6.9	64.6*	1.1	5.5
N=C1/C(=C/c2ccc(OCc3ccccc3F)cc2)C(=O)N=C2SC(CC(=O)N3CCOCC3)=NN12	2.7	22.6	6.6	23.2*	-0.4	12.8
FC(F)(F)c1ccc(CSc2nccn2-c2ccccc2)cc1	3.7	-6.9	-1.7	79.6*	-1.2	-4.7
Oc1ccc(N2Cc3ccccc3C2)cc1	-4.5	x	3.4	x	x	x
C[C@@H]1CN([C@@H](C)CO)C(=O)c2cc(NC(=O)c3ccccc3)ccc2O[C@@H](C)CCCCO[C@@H]1CN(C)S(=O)(=O)c1ccc(F)cc1	1.0	6.4	x	21.4*	3.8	8.8
Cc1cc(C(=O)NC2CCCc3ccccc32)c(C)o1 (stereo unspecified)	-4.5	-3.4	8.6	-2.9	-3.5	-1.5
Cc1cc(NC(=O)CCC(=O)N(CC(=O)NCC2CCCO2)c2cccc(F)c2)no1 (stereo unspecified)	-2.0	-1.0	1.8	0.1	40.8*	-5.6
Cc1nn(Cc2nnc(SCC(=O)Nc3cccc(C(F)(F)F)c3)n2C)c(C)c1[N+](=O)[O-]	-0.2	-0.9	5.6	40.7*	0.0	-0.5
COc1ccccc1NS(=O)(=O)c1cc([N+](=O)[O-])ccc1N/N=C/c1sc(N2CCOCC2)nc1-c1ccccc1	53.5*	3.7	-9.6	-0.7	2.1	-3.3
CC(=O)c1cc(NC(=O)c2ccc(Cl)cc2)c(=O)oc1/C=C/N(C)C	55.3*	9.4	0.5	-3.0	5.7	-2.6
Cc1nn(CC(=O)O)c(C)c1[N+](=O)[O-]	-10.1	3.6	-6.5	-3.9	3.4	-2.5
COc1ccccc1CN[C@@H]1CC[C@@]23CCCN2C(=O)CCC[C@H]3C1	x	x	x	1.8	-1.4	4.4
CCOC(=O)N1CCN(C2=C(NS(=O)(=O)c3ccccc3)C(=O)c3ccccc3C2=O)CC1	-2.0	0.6	4.4	-2.0	21.6*	-9.1
CCN(CC)CCCNC(=O)c1oc(=O)c2ccccc2c1-c1ccc(C)cc1	x	6.0	x	1.6	1.9	-2.9
CC(=O)c1nn(-c2ccc(Cl)cc2)cc1C(=O)c1ccc(C)cc1	-1.0	-1.7	-4.2	26.4*	-4.1	9.3
COC(=O)Cc1c(C)nc2nc(-c3ccccc3)[nH]n2c1=O	-5.7	1.8	4.6	1.6	-2.7	3.4
c1ccc2c(c1)ccn1c(Cc3ccsc3)c(C3CCCCC3)nc21	5.8	1.7	x	21.4*	2.5	5.8
CNC(=O)c1c(C)nn(-c2ccc(F)c(Cl)c2)c1-c1cc(C)on1	1.6	-8.4	-5.7	22.2*	-0.6	4.0
